# Source: PubChem BioAssay (The Scripps Research Institute Molecular Screening Center)
# OX1R antag-1 = OX1R (human) antagonism; O43613; OX1R-expressing cells, FRET antagonist read-out; inhibition, % at 6.6 µM; 330,000 compounds, 1.8% hits; AID 485270; in the data active = inhibition mostly above about 38%, no sharp cut-off; inactive = mostly below about 40%;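 also: 0% = agonist challenge alone and 100% = reference antagonist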
# OX1R antag-2 = blocks the human orexin 1 receptor. O43613. CHO/OX1R cells, Fluo-8 calcium fluorescence, orexin A. inhibition, % at 5 µM. 330,000 compounds, 0.43% hits;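 active = inhibition above its plate's threshold, mean inhibition of all tested compounds on the plate plus 3 SD, cut at about 37% in these data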;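 also: 0% = orexin A challenge wells and 100% = SB-334867-A antagonist wells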
# GPR7 antag = human neuropeptides B/W receptor 1 antagonism; P48145; GPR7-expressing cells, fluorescence antagonist assay; inhibition, % at 4.4 µM; 290,000 compounds, 1.1% hits; AID 1861; in the data active = inhibition above about 16%, passing the limit was not always enough;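 also: cells stimulated with the agonist NPW; 0% = agonist with vehicle and 100% = vehicle without agonist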
# Target sequence (P48145 whole entry, looked up): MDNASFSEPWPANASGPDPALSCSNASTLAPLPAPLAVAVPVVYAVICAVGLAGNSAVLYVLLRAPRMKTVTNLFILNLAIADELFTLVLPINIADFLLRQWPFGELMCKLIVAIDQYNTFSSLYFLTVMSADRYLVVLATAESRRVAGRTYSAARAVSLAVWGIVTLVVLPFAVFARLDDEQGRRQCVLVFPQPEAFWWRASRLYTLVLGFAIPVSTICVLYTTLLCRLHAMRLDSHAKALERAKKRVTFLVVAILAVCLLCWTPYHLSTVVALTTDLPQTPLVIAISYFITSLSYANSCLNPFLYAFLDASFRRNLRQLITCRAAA
# CHO parental Ca = counter-screen for OX1R antagonists: effect in parental CHO cells. parental CHO-K1, ATP-induced calcium, Fluo-8 fluorescence. inhibition, % at 5.6 µM. AID 463079. 330,000 compounds, 0.63% hits;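 active = inhibition above that plate's mean sample inhibition plus 3 SD, cut at about 26% in these data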;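 also: 0% = ATP-challenged DMSO wells and 100% = DMSO wells without ATP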
#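 Material: parental CHO cells / Compound: single nominal dose of 5.6 µM per compound / Signal: Fluo-8 fluorescence / Replicates: singlicate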
# GalR3 antagonist = blocks the human galanin receptor 3 | HEK293 GalR3-CNG cAMP membrane potential fluorescence; galR3 body fused to GalR1 C-terminus | 360,000 compounds, 0.44% hits | inhibition, % at 3 µM | O60755;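 active = inhibition above the screen-wide average plus 3 SD, cut at about 13% in these data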;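 also: forskolin and galanin both at EC90 stimulate the cells; cAMP rise reported by CNG channel membrane potential dye signal; 0% = forskolin plus galanin with DMSO and 100% = forskolin alone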
# Target sequence (O60755 1-299 limits assumed): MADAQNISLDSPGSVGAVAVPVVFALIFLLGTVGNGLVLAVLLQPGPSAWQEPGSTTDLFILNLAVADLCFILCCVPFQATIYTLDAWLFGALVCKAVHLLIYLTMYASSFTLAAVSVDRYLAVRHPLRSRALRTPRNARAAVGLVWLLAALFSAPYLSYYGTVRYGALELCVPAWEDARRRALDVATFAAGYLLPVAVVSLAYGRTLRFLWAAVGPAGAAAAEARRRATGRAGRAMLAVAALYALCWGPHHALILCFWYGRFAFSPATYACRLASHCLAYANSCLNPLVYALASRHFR
# Numbers without * were called inactive; . = not tested or not shown. A selection: hits, their analogues and other compounds. The true share with any hit is near 3.1%.
SMILES,OX1R antag-1,OX1R antag-2,GPR7 antag,CHO parental Ca,GalR3 antagonist
COc1cccc(/C=N/Nc2nnc(C)n2N)c1OCc1ccccc1Cl,67.5*,-0.9,-0.9,1.6,-1.7
CCCCC(CC)CN=C(N)NC(N)=NCCCCCCN=C(N)NC(N)=NCC(CC)CCCC (stereo not given),34.4,79.1*,.,83.5*,.
O=C(O)CC12CC3CC(C1)CC(n1ncc(NCC4CCCO4)c(Cl)c1=O)(C3)C2 (stereo not given),6.4,1.3,-16.9,-1.5,-0.1
O=C(COC(=O)c1ccccc1NS(=O)(=O)c1ccc(Cl)cc1)NCc1ccccc1,49.4*,-26.1,-1.9,-8.6,0.6
CCCNc1nc2nc3ccccn3c(=O)c2cc1C(=O)NCCN1CCOCC1,52.5*,-7.1,-7.9,-4.9,-7.0
COc1ccccc1C(=O)NNC(=O)C1CCCO1 (stereo not given),16.7,-5.8,-8.4,5.6,-9.5
Cc1c(C(=O)N2CCN(c3ccccn3)CC2)sc2ncnc(N3CCN(c4ccccc4)CC3)c12,26.6,-23.9,-9.6,-12.8,-2.2
O=C(CSc1nnc(-c2c[nH]c3ccccc23)o1)N(Cc1ccccc1)c1ccc(F)cc1,51.6*,14.1,2.3,16.9,.
COc1cccc(CN2CC(C(=O)NCCc3ccc(C)o3)CCC2=O)c1 (stereo not given),.,.,-6.9,.,-1.0
O=C(Nc1ccc(OC(F)(F)F)cc1)Nc1cccc([N+](=O)[O-])c1,78.5*,36.0,42.6*,73.5*,-5.7
CC(C)c1cc(C(=O)Nc2cc(Br)ccc2O)no1,22.8,15.7,3.2,29.7*,-7.2
CCn1cc(C(=O)NC2CC(C)(C)Cc3c2cnn3-c2cccc(F)c2)cn1 (stereo not given),19.8,-13.6,-8.2,-3.6,-1.2
Cc1csc(=O)n1CC(=O)OCc1nnc(-c2ccc([N+](=O)[O-])cc2)o1,36.6*,1.0,.,-1.8,-2.9
Cc1noc(C)c1COc1cccc(C(=O)OC(C)C(=O)Nc2ccc3c(c2)OCO3)c1 (stereo not given),13.1,-16.4,19.4*,-1.8,-7.0
COc1ccc(CNC(=O)CSc2ncn[nH]2)cc1,14.9,-13.4,0.5,9.7,0.0
COc1ccc(S(=O)(=O)N2CCC[C@H]2C(=O)N2CCC[C@H]2C(=O)NCc2ccncc2)cc1C,.,.,.,.,0.4
CCCCn1c(=O)[nH]c(=O)c2c1nc(-c1cc(Cl)c(OC)c(OC)c1)n2C,18.4,-9.6,-11.8,-9.7,0.4
CC(C)C[C@@H]1COc2cc(NC3CC3)ccc2S(=O)(=O)N1,.,.,.,.,-3.6
CCC(=O)Nc1ccc(N/C(N)=N/c2nc(C)cc(C)n2)cc1,-0.7,-16.9,6.2,0.0,-3.7
O=C(Nc1ccc(Cc2ccncc2)cc1)c1ccc(Cl)c([N+](=O)[O-])c1,128.0*,76.8*,-7.2,82.9*,-4.2
O=C(O)[C@H]1CCCC[C@H]1C(=O)Nc1ccc(S(=O)(=O)N2CCOCC2)cc1,20.7,-10.0,-11.5,-4.7,-8.5
O=C(CCc1nnc(C2CCCCC2)o1)N1CCN(c2ccccc2F)CC1,21.9,-23.7,-9.8,45.9*,4.1
CN(c1ccccc1)S(=O)(=O)c1ccc(Cl)c(C(=O)Nc2ccc(N3CCOCC3)cc2)c1,13.7,-23.4,-4.8,4.5,2.6
CC(OC(=O)c1cc2sccc2n1C)C(=O)NCc1ccc(F)cc1 (stereo not given),20.4,-19.5,-0.1,37.4*,-2.8
O=C(Cc1cccc(NC(=O)C2CCCN(C(=O)CCc3ccccc3)C2)c1)Nc1ccc(C(=O)N2CCOCC2)cc1 (stereo not given),.,.,.,.,0.0
SMILES,OX1R antag-1,OX1R antag-2,GPR7 antag,CHO parental Ca,GalR3 antagonist
Cn1cc([N+](=O)[O-])c(C(=O)NNC(=O)c2ccc([N+](=O)[O-])cc2Cl)n1,44.2*,-13.4,-9.4,3.8,-5.2
Cc1ccc(F)c(S(=O)(=O)NC(=O)C2(C)CCN2C(=O)C2(c3ccc(Cl)cc3)CCC2)c1 (stereo not given),.,.,.,.,-3.9
CNC(=O)c1nnsc1S(=O)(=O)c1ccc(Cl)cc1,.,.,25.5*,.,-2.1
N#Cc1cc2c(=O)n3ccccc3nc2n(CCCN2CCOCC2)c1=O,53.9*,-26.8,-1.6,1.7,-6.0
CCC(C)NC(=O)c1nn(Cc2ccccc2)c(=O)c2ccccc12 (stereo not given),25.3,-31.6,-4.5,-21.9,-8.5
Cc1ccc(-c2c(C(=O)N(C)Cc3ccccc3)oc(=O)c3ccccc23)cc1,16.0,-21.6,19.5*,-3.0,-6.6
CCOC(=O)c1cc(-c2ccc(OC)cc2OC)nn1-c1ccc(C(=O)O)cc1,22.4,-14.6,-2.5,-9.4,-2.5
COCCCNc1c2c3c(cccc3[nH]c1=O)C(=O)c1ccccc1-2,55.9*,95.0*,-8.2,89.3*,-3.3
O=C(c1nnsc1S(=O)(=O)c1ccc(Cl)cc1)N1CCOCC1,.,.,12.0,.,21.8*
COc1ccccc1C(C(=O)NCc1ccc(F)cc1)N(C(=O)c1csnn1)C1CC1 (stereo not given),7.4,-27.0,-3.6,-18.4,-8.6
COc1ccc(CC(=O)Nc2ccc(NC(=O)c3ccccc3F)cc2)cc1,2.2,22.5,-1.1,58.0*,-6.1
COCCN1Cc2cc(C(=O)OC)c3c(c2C1=O)c1cc(F)ccc1n3S(=O)(=O)c1ccc(C)cc1,.,.,.,.,-7.4
CC(=O)Nc1ccc(N2C(=O)c3cccc4c(O)ccc(c34)C2=O)cc1,15.8,61.4*,24.7,58.3*,-4.4
O=C(c1ccccn1)N(Cc1ccco1)C1(C(=O)Nc2ccc(Br)cc2)CCCCC1,.,.,.,.,-7.1
COc1ccc(O)c(/C=N/NC(=S)NCCc2ccccc2)c1,20.1,-16.6,-21.1,0.0,-7.3
CC(C)OCCCNC1=C(Cl)C(=O)c2ccccc2C1=O,68.6*,-17.5,5.7,-6.7,2.8
Cc1ccc(Cn2c(=N)c(C(=O)NCc3ccco3)cc3c(=O)n4ccccc4nc32)cc1,28.6,-14.5,-2.3,-13.7,-6.9
Cc1cc(C)c[n+](C2=C([O-])c3ccccc3C(=O)/C2=N\S(=O)(=O)c2cccs2)c1,47.8,-5.4,-2.6,3.1,-1.9
FC(F)Sc1ccc(NC(=S)NC2CCCCC2)cc1,41.6*,24.5,-2.4,10.5,-3.0
COc1ccc(N(CC(=O)NN=C2CCN(C)CC2)S(=O)(=O)c2ccc(NC(C)=O)cc2)cc1,14.9,-35.6,2.2,-11.2,1.9
CCCn1nnc(NC(=O)c2ccc([N+](=O)[O-])cc2Cl)n1,63.5*,-20.0,3.8,-2.7,-4.4
O=C1c2ccccc2S(=O)(=O)c2cc(C(=O)N3CCN(c4ncccn4)CC3)ccc21,27.2,-7.4,.,3.8,-1.5
CCOC(=O)C1CCCN(c2c(N3CCc4ccccc4C3)c(=O)c2=O)C1 (stereo not given),.,.,21.8*,.,.
COc1ccc(OC)c(S(=O)(=O)N/N=C\c2ccc3c(c2)OCO3)c1,3.1,-0.3,0.4,2.9,-3.5
Cc1ccc(C2c3c(n[nH]c3C)C(=O)N2Cc2ccccc2)cc1 (stereo not given),.,.,.,.,8.7
CCN(CC)c1ccc2cc(-c3nc(-c4ccc(OC)cc4)cs3)c(=O)oc2c1,26.1,106.1*,13.4,97.5*,0.7
